MT1-MMP txn act: MT1-MMP promoter reporter activation – cell-based, luciferase luminescence, primary screen; HT1080 MT1-MMP promoter luciferase reporter, overnight; hits give high values; activation factor at 10 µM; 0.16% of 86,000 active;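 active = activation factor of at least 2 for MT1-MMP transcription at 10 µM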
RORa activator: activators of orphan receptor RORA, primary screen, cell-based, luminescence. Nuclear receptor ROR-alpha (Homo sapiens), P35398. CHO-K1 Gal4-RORA LBD luciferase reporter; percent increase over mock-subtracted basal signal. activation, % at 10 µM. 1.5% of 65,000 active;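 active = activation above the mean of all tested compounds plus 3 SD, cut at about 49% in these data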;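 also: 0% = DMSO-treated RORA cells and 100% = added signal equal to DMSO minus mock-transfected cells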
E coli RNAP: E. coli RNAP inhibitors, biochemical; E. coli RNA polymerase, fluorescence transcription assay; inhibition, %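 (tested at 10 µM)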; 0.2% of 62,000 active; AID 559, 2006; in the data active = inhibition above about 20%;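 also: 0% = enzyme without compound and 100% = no enzyme blank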
SF-1 act: activators of human SF-1, primary screen, cell-based, CHO-K1, Gal4-SF-1 LBD, luciferase luminescence; 1.9% of 65,000 active; CHO-K1 Gal4-SF-1 LBD luciferase reporter; % increase over DMSO SF-1-specific signal; activation, % at 10 µM; Steroidogenic factor 1 (Homo sapiens), Q13285;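 active = activation above the mean activation of all tested compounds plus 3 SD, cut at about 50% in these data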
Target sequence (Q13285 whole entry, looked up, the tested form may be a part): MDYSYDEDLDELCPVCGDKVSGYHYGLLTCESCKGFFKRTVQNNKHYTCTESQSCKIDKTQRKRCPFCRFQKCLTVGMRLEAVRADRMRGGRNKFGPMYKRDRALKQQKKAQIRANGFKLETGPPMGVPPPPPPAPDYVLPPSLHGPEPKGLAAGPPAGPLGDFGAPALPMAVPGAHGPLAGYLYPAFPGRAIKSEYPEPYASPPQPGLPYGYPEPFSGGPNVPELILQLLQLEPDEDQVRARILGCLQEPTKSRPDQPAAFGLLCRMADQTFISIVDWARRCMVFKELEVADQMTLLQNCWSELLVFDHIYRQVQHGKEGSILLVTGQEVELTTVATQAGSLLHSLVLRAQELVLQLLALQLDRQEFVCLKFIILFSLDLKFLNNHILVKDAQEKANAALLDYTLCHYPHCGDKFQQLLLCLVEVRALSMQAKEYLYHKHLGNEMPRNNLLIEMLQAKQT
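Material: Gal4–SF-1 LBD one-hybrid luciferase reporter in CHO-K1 cells | Amount: 4,000 cells per well | Compound dosing: 10 µM single point, 1% DMSO | Schedule: 20 h compound treatment, 37 °C | Measured by: SteadyLite luciferase luminescence | Evaluation: Percent activation versus DMSO | Control set: DMSO-treated SF-1-transfected cells as negative, DMSO-treated mock-transfected cells lacking SF-1 as background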
TNAP act mid DEA: human TNAP enzyme activators, primary screen, biochemical, luminescent, intermediate phosphate acceptor level. Alkaline phosphatase, tissue-nonspecific isozyme (Homo sapiens), P05186. purified TNAP, CDP-star luminescence, 100 mM DEA, 30 min; hits give high values; scale: 0 levamisole-inhibited, 1 vehicle-only enzyme. activation factor at 20 µM. 64,000 tested, under 10 active. AID 813, 2007;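 active = activation factor of at least 2 at 20 µM, relative to controls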
* marks the source's active call; other numbers are inactive results; . = no result given. A selection: hits, their analogues and other compounds. The true share with any hit is near 2.1%.

SMILES	MT1-MMP txn act	RORa activator	E coli RNAP	SF-1 act	TNAP act mid DEA
Cc1ccc(NC(=O)Nc2ncccc2C)cc1	1.8	.	.	.	.
COC(=O)c1ccccc1NC(=O)CSc1nc(O)cc(=O)n1C1CCCC1	1.2	5	7	-3	0.9
COc1ccc(NC(=O)NCCN2C(=O)C3C4C=CC(C4)C3C2=O)cc1 (stereo unspecified)	1.5	66*	1	30	0.8
N#Cc1nc(-c2ccc(OCc3ccccc3)cc2)oc1NCc1ccco1	1	-2	2	1	0.8
Cc1nnc(NC(=O)c2ccco2)s1	1.2	-3	13	5	0.9
O=C(/C=C/Nc1ccc(F)c(Cl)c1)c1ccco1	1.7	62*	13	55*	0.8
CCOc1ccccc1-n1nnnc1SCC(=O)NC(=O)Nc1ccc2c(c1)OCCO2	1	.	.	.	.
O=C(c1cc2c(s1)-c1ccccc1OC2)N1CCN(c2ccccn2)CC1	1.2	-7	9	5	0.9
O=c1c2ccccc2nnn1CSc1ccc2c(c1)OCCO2	1.4	38	6	77*	.
c1ccc(CCc2nc(-c3ccccc3)no2)cc1	1.3	.	.	.	.
CCCc1c(C)c2c(C)[nH]nc2oc1=O	1.1	.	.	.	.
CCOC(=O)c1sc2nc(NC(=O)COc3ccccc3)sc2c1C	1.1	6	-3	16	1
COc1ccccc1NC(=O)c1ccc(NC(=O)CSc2nnnn2C)cc1	1	17	12	25	0.9
CC(C)c1nnc(NC(=O)c2cccs2)s1	1.3	76*	12	104*	0.9
O=C(NCCn1ccc2ccccc21)c1ccc2c(c1)OCO2	1.4	76*	8	72*	0.9
O=C(Nc1nc(-c2cccs2)cs1)c1ccc(Cl)s1	1.4	68*	0	34	1
O=c1[nH]c2ccccc2nc1-c1cccs1	1.4	9	-4	54*	.
O=C(NCCN1C(=O)C2C3C=CC(C3)C2C1=O)Nc1ccccc1 (stereo unspecified)	1.1	16	9	-3	1
Cc1ccc(-n2nnnc2SCn2nnc3ccccc3c2=O)cc1	1.4	.	.	.	.
CCOC(=O)C(C)n1cnc2c(cnn2-c2ccc(Cl)cc2)c1=O (stereo unspecified)	1.1	40	5	70*	0.9
CCCC(=O)Nc1nc2ccc(OCC)cc2s1	1.5	49*	5	50*	0.9
COC(=O)Nc1ccc2c(c1)OCO2	1.4	.	.	.	.
CCCc1ccc(OCc2ccc(C(=O)N3CCN(c4ccccn4)CC3)o2)c(OC)c1	1.3	50*	7	5	0.9
CN(C)C(=O)[C@H]1C[C@@H]1[C@H](NC(=O)CNC(=O)[C@@H]1CCCN1C(=O)[C@H]1C[C@@H]1[C@H](NC(=O)OCc1ccccc1)c1ccccc1)c1ccccc1	1.2	.	.	.	.
O=C(NCc1ccc(F)cc1)c1cnc2sccn2c1=O	1.1	-10	7	1	0.9
SMILES	MT1-MMP txn act	RORa activator	E coli RNAP	SF-1 act	TNAP act mid DEA
COc1ccc2[nH]c(=O)c(CN(Cc3ccccc3)Cc3nnnn3CC3CCCO3)cc2c1 (stereo unspecified)	1	83*	7	57*	0.9
Clc1ccccc1OCc1nc(-c2ccncc2)no1	1.5	54*	3	92*	0.9
N/C(=N\O)c1ccc(NC(=O)c2cccs2)cc1	1.5	36	8	52*	0.9
O=C(Nc1cnc2ccccn2c1=O)c1ccc(F)cc1	1.4	46	5	60*	0.9
COc1ccc(-c2cc(C(=O)N3CCN(c4ccccn4)CC3)c3ccccc3n2)cc1	1.8	74*	6	90*	0.9
CC(C)OC(=O)CSc1nnnn1-c1ccc2c(c1)OCCO2	1.5	54*	0	69*	0.8
N#Cc1nc(COc2cccc(Cl)c2)oc1NCc1ccco1	.	66*	10	40	0.9
CCOC(=O)COn1c(-c2cccc(Cl)c2)nc2ccc([N+](=O)[O-])cc21	1.6	.	.	.	.
CCc1nc(SCC(=O)N2CCCC2)c2ccccc2n1	1.1	-1	3	-19	0.9
COC(=O)c1ccc(C(NC(=O)OCc2ccccc2)/C(=C/[C@@H](C)C(=O)N(C)Cc2ccccc2)C(F)(F)F)cc1 (stereo partly specified)	1.2	.	.	.	.
CCOC(=O)CSC1=C(C#N)C(c2ccc(C)s2)CC(=O)N1 (stereo unspecified)	0.5	54*	7	26	0.9
O=C(C1COc2ccccc2O1)N1CCc2ccccc21 (stereo unspecified)	1.5	30	8	54*	1
CCC1=C(OC(=O)N(CC)CC)N2C(=O)OC(=NCCOC)[C@]2(C)[C@H]2C1=CC[C@H]1C(=O)N(C)C(=O)[C@H]12	1.1	.	.	.	.
CN1C(=O)CSc2ccc(NC(=O)N3CCc4ccccc43)cc21	1.2	75*	5	105*	0.9
COC(=O)N1CC=CC1(C)C(=O)NCCN1CCOCC1 (stereo unspecified)	1	.	.	.	.
O=C(NCCN1CCOCC1)c1cc2ccccc2o1	.	-3	3	-5	0.9
CCCOC(=O)Nc1nc2ccccc2o1	1.5	34	4	58*	0.9
CC(C)(C)C(=O)Nc1ccc(-c2cn3ccsc3n2)cc1	0.2	-32	-2	-33	0.9
COc1ccc(OC)c(NC(=O)CN2C(=O)c3ccccc3S2(=O)=O)c1	1.1	-11	9	-13	0.9
COc1ccc2c(c1)-c1ccccc1S(=O)(=O)N2C(C)=O	1.1	-4	29*	10	1
CCC1=C2CC[C@H]3C(=O)N(CC)C(=O)[C@H]3[C@H]2[C@@]2(Cc3ccccc3)C(=NCC3CC3)OC(=O)N2C1=O	1.1	.	.	.	.
CCCCNc1ncnc2c1cnn2-c1ccccc1	0.7	63*	1	40	0.9
N#Cc1c2c(c(NCc3cccnc3)n3c1nc1ccccc13)CCC2	1.1	.	.	.	.
CCCCn1cnc2c(cnn2-c2ccc(Cl)cc2)c1=O	1.4	28	13	65*	0.9
CCOC(=O)C1=C(C)N(CCCCCC(=O)O)C(=O)NC1c1cccc(Cl)c1Cl (stereo unspecified)	1.2	.	.	.	.
Clc1cc(Cl)c2nc(N3CCOCC3)sc2c1	1.5	21	8	58*	0.9
O=C(NCCc1ccccc1)/C(=N\O)c1ccccc1	1.8	14	-4	64*	0.9
O=C(NC1=NCCS1)c1ccncc1	1.1	25	1	4	1
